From ChEMBL document CHEMBL4020842, “Discovery of N1-(4-((7-Cyclopentyl-6-(dimethylcarbamoyl)-7 H-pyrrolo[2,3- d]pyrimidin-2-yl)amino)phenyl)- N8-hydroxyoctanediamide as a Novel Inhibitor Targeting Cyclin-dependent Kinase 4/9 (CDK4/9) and Histone Deacetlyase1 (HDAC1) against Malignant Cancer” (J Med Chem, 2018) come the findings set out here.

Assay [1] relates to Hep 3B2. As to the kind of experiment: Cell cycle arrest in human Hep3B cells assessed as accumulation at G0/G1 phase after 24 hrs by propidium iodide staining based flow cytometry. Type of assay: functional. An outline of the steps: (§1)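 Cells were exposed for 24 h to a range of concentrations (625 nM, 2.5 and 10 µM), with DMSO vehicle as control. They were then stained with propidium iodide and analysed by flow cytometry to obtain the percentages of cells in G0/G1, S and G2 phases.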

Assay [2] has as its system HepG2. As to the kind of experiment: Cell cycle arrest in human HepG2 cells assessed as accumulation at G0/G1 phase after 24 hrs by propidium iodide staining based flow cytometry. Type of assay: functional. In short, it runs like this:
as §1

Assay [3] concerns A549. As to the kind of experiment: Cell cycle arrest in human A549 cells assessed as accumulation at G0/G1 phase after 24 hrs by propidium iodide staining based flow cytometry. Type of assay: functional. An outline of the steps:
as §1

Assay [4] relates to T47D. As to the kind of experiment: Cytotoxicity against human T47D cells assessed as reduction in cell viability after 72 hrs by CCK8 assay. Type of assay: functional, cell-based.
The subject of assay [5] is A549. As to the kind of experiment: Cytotoxicity against human A549 cells assessed as reduction in cell viability after 72 hrs by CCK8 assay. Type of assay: functional, cell-based. The following applies: A549, 72 h.
For assay [6], the system named is NCI-H1299. As to the kind of experiment: Cytotoxicity against human NCI-H1299 cells assessed as reduction in cell viability after 72 hrs by CCK8 assay. The assay is classed as functional, cell-based. The note with it: NCI-H1299, 72 h.
The test system of assay [7] is NCI-H460. As to the kind of experiment: Cell cycle arrest in human NCI-H460 cells assessed as accumulation at G0/G1 phase after 24 hrs by propidium iodide staining based flow cytometry. The assay is classed as functional. An outline of the steps: as §1
Assay [8] concerns T47D. As to the kind of experiment: Cell cycle arrest in human T47D cells assessed as accumulation at G0/G1 phase after 24 hrs by propidium iodide staining based flow cytometry. Type of assay: functional. An outline of the steps:
as §1

Assay [9] relates to MDA-MB-231. As to the kind of experiment: Cell cycle arrest in human MDA-MB-231 cells assessed as accumulation at G0/G1 phase after 24 hrs by propidium iodide staining based flow cytometry. Type of assay: functional. In short, it runs like this:
as §1

Assay [10] relates to Hep 3B2. As to the kind of experiment: Cytotoxicity against human Hep3B cells assessed as reduction in cell viability after 72 hrs by CCK8 assay.
Assay [11] has as its system HepG2. As to the kind of experiment: Cytotoxicity against human HepG2 cells assessed as reduction in cell viability after 72 hrs by CCK8 assay. The assay is classed as functional, cell-based. The note with it: HepG2, 72 h.
For assay [12], the system named is NCI-H460. As to the kind of experiment: Cytotoxicity against human NCI-H460 cells assessed as reduction in cell viability after 72 hrs by CCK8 assay. Type of assay: functional, cell-based. The note with it: NCI-H460, 72 h.
In assay [13] the test system is MDA-MB-468. As to the kind of experiment: Cytotoxicity against human MDA-MB-468 cells assessed as reduction in cell viability after 72 hrs by CCK8 assay. The following applies: MDA-MB-468, 72 h. Type of assay: functional, cell-based.
Assay [14] deals with MDA-MB-231. As to the kind of experiment: Cytotoxicity against human MDA-MB-231 cells assessed as reduction in cell viability after 72 hrs by CCK8 assay. The note with it: MDA-MB-231, 72 h. The assay is classed as functional, cell-based.
The test system of assay [15] is 4T1. As to the kind of experiment: Cytotoxicity against mouse 4T1 cells assessed as reduction in cell viability after 72 hrs by CCK8 assay. The assay is classed as functional, cell-based. The note with it: 4T1, 72 h.
In assay [16] the test system is 4T1. As to the kind of experiment: Antitumor activity against mouse Fluc-labeled 4T1 cells implanted in Balb/c mouse assessed as tumor growth inhibition at 130 mg/kg, ip administered daily for 18 days measured after 8 to 25 days by bioluminescence assay relative to control. Type of assay: functional. The note with it: 4T1, ip, read-out: TGI.
The subject of assay [17] is 4T1. As to the kind of experiment: Antitumor activity against mouse Fluc-labeled 4T1 cells implanted in Balb/c mouse assessed as reduction in tumor weight at 130 mg/kg, ip administered daily for 18 days measured after 8 to 25 days. Type of assay: functional, organism-based. An outline of the steps: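 Luciferase (Fluc) reporter introduced into 4T1 cells by lentiviral transduction. Cells implanted orthotopically into mammary fat pads of female BALB/c mice aged 6–8 weeks. Once tumours averaged 100 mm3, dosing was daily by IP injection. Bioluminescence imaging was done at days 8 and 25 to reflect viable tumour cell number. Tumour weight was recorded at study end.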

Assay [18] relates to 4T1. As to the kind of experiment: Antitumor activity against mouse Fluc-labeled 4T1 cells implanted in Balb/c mouse assessed as tumor growth inhibition at 130 mg/kg, po administered daily via gavage for 18 days by bioluminescence assay relative to control. Type of assay: functional. The following applies: 4T1, po, 432 h, read-out: TGI.
The subject of assay [19] is HepG2. As to the kind of experiment: Induction of apoptosis in human HepG2 cells assessed as live cells at 10 uM after 48 hrs by annexin V-FITC/propidium iodide staining based flow cytometry (reference value: 96.7%). Type of assay: functional.
The subject of assay [20] is A549. As to the kind of experiment: Induction of apoptosis in human A549 cells assessed as necrotic cells at 10 uM after 48 hrs by annexin V-FITC/propidium iodide staining based flow cytometry (reference value: […]%). The assay is classed as functional.
In assay [21] the test system is A549. As to the kind of experiment: Induction of apoptosis in human A549 cells assessed as late apoptotic cells at 10 uM after 48 hrs by annexin V-FITC/propidium iodide staining based flow cytometry (reference value: 0.88%). Type of assay: functional.
Assay [22] has as its system NCI-H460. As to the kind of experiment: Induction of apoptosis in human NCI-H460 cells assessed as necrotic cells at 10 uM after 48 hrs by annexin V-FITC/propidium iodide staining based flow cytometry (reference value: 1.34%). Type of assay: functional.
Assay [23] relates to NCI-H460. As to the kind of experiment: Induction of apoptosis in human NCI-H460 cells assessed as late apoptotic cells at 10 uM after 48 hrs by annexin V-FITC/propidium iodide staining based flow cytometry (reference value: 1.29%). Type of assay: functional.
The subject of assay [24] is NCI-H460. As to the kind of experiment: Induction of apoptosis in human NCI-H460 cells assessed as early apoptotic cells at 10 uM after 48 hrs by annexin V-FITC/propidium iodide staining based flow cytometry (reference value: 0.11%). The assay is classed as functional.
Assay [25] concerns NCI-H460. As to the kind of experiment: Induction of apoptosis in human NCI-H460 cells assessed as live cells at 10 uM after 48 hrs by annexin V-FITC/propidium iodide staining based flow cytometry (reference value: 97.3%). Type of assay: functional.
In assay [26] the test system is T47D. As to the kind of experiment: Induction of apoptosis in human T47D cells assessed as necrotic cells at 10 uM after 48 hrs by annexin V-FITC/propidium iodide staining based flow cytometry (reference value: 0.8%). The assay is classed as functional.
Assay [27] concerns T47D. As to the kind of experiment: Induction of apoptosis in human T47D cells assessed as late apoptotic cells at 10 uM after 48 hrs by annexin V-FITC/propidium iodide staining based flow cytometry (reference value: 6.16%). Type of assay: functional.
Assay [28] concerns T47D. As to the kind of experiment: Induction of apoptosis in human T47D cells assessed as early apoptotic cells at 10 uM after 48 hrs by annexin V-FITC/propidium iodide staining based flow cytometry (reference value: 7.7%). Type of assay: functional.
For assay [29], the system named is T47D. As to the kind of experiment: Induction of apoptosis in human T47D cells assessed as live cells at 10 uM after 48 hrs by annexin V-FITC/propidium iodide staining based flow cytometry (reference value: 85.3%). Type of assay: functional.
Assay [30] relates to MDA-MB-231. As to the kind of experiment: Induction of apoptosis in human MDA-MB-231 cells assessed as necrotic cells at 10 uM after 48 hrs by annexin V-FITC/propidium iodide staining based flow cytometry (reference value: […]). Type of assay: functional.
The test system of assay [31] is MDA-MB-231. As to the kind of experiment: Induction of apoptosis in human MDA-MB-231 cells assessed as late apoptotic cells at 10 uM after 48 hrs by annexin V-FITC/propidium iodide staining based flow cytometry (reference value: 1.53%). Type of assay: functional.
Assay [32] relates to MDA-MB-231. As to the kind of experiment: Induction of apoptosis in human MDA-MB-231 cells assessed as early apoptotic cells at 10 uM after 48 hrs by annexin V-FITC/propidium iodide staining based flow cytometry (reference value: 0.4%). The assay is classed as functional.
Assay [33] concerns MDA-MB-231. As to the kind of experiment: Induction of apoptosis in human MDA-MB-231 cells assessed as live cells at 10 uM after 48 hrs by annexin V-FITC/propidium iodide staining based flow cytometry (reference value: 98.1%). The assay is classed as functional.
Assay [34] deals with A549. As to the kind of experiment: Induction of apoptosis in human A549 cells assessed as live cells at 10 uM after 48 hrs by annexin V-FITC/propidium iodide staining based flow cytometry (reference value: 92.7%). The assay is classed as functional.
For assay [35], the system named is A549. As to the kind of experiment: Induction of apoptosis in human A549 cells assessed as early apoptotic cells at 10 uM after 48 hrs by annexin V-FITC/propidium iodide staining based flow cytometry (reference value: 0.41%). Type of assay: functional.
Assay [36] has as its system HepG2. As to the kind of experiment: Induction of apoptosis in human HepG2 cells assessed as early apoptotic cells at 10 uM after 48 hrs by annexin V-FITC/propidium iodide staining based flow cytometry (reference value: 0.3%). Type of assay: functional.
Assay [37] relates to HepG2. As to the kind of experiment: Induction of apoptosis in human HepG2 cells assessed as late apoptotic cells at 10 uM after 48 hrs by annexin V-FITC/propidium iodide staining based flow cytometry (reference value: 0.64%). The assay is classed as functional.
The test system of assay [38] is HepG2. As to the kind of experiment: Induction of apoptosis in human HepG2 cells assessed as necrotic cells at 10 uM after 48 hrs by annexin V-FITC/propidium iodide staining based flow cytometry (reference value: 2.32%). The assay is classed as functional.
Assay [39] deals with Hep 3B2. As to the kind of experiment: Induction of apoptosis in human Hep3B cells assessed as live cells at 10 uM after 48 hrs by annexin V-FITC/propidium iodide staining based flow cytometry (reference value: 97.9%). Type of assay: functional.
The subject of assay [40] is Hep 3B2. As to the kind of experiment: Induction of apoptosis in human Hep3B cells assessed as late apoptotic cells at 10 uM after 48 hrs by annexin V-FITC/propidium iodide staining based flow cytometry (reference value: 5.25%). Type of assay: functional.
Assay [41] concerns Hep 3B2. As to the kind of experiment: Induction of apoptosis in human Hep3B cells assessed as necrotic cells at 10 uM after 48 hrs by annexin V-FITC/propidium iodide staining based flow cytometry (reference value: 4.97%). Type of assay: functional.

Active and inactive are the calls of the source. The rule behind the calls is not given here.

On to `CN(C)C(=O)c1cc2cnc(Nc3ccc(N4CCNCC4)cn3)nc2n1C1CCCC1` [RIBOCICLIB], for which the outcome in assay [1], in assay [2], in assay [3], in [7], in assay [8] and in assay [9] was Active. Besides, the outcome in assay [17] was Active. The IC50 in assay [4] is 6.23 µM; in assay [5], greater than 10 µM; in assay [6] it was 5.46 µM; in assay [10], greater than 10 µM; in assay [11], greater than 10 µM; in assay [12], greater than 10 µM. Also, the 50% inhibitory concentration (IC50) in [13], in assay [14] and in [15] was greater than 10 µM in each case. The inhibition in vivo at 130 mg/kg in [16] stood at 68.5%; in [18] it was 38.9%.

`O=C(CCCCCCC(=O)Nc1ccccc1)NO` [VORINOSTAT]: the Activity in assay [19] is reported as 74.9%; in assay [20], 18.1%; in [21], 33.4%; in assay [22], 4.81%; in [23] it was 6.4%; in assay [24], 2.2%. The Activity is 86.6% in assay [25]; 4.48% in assay [26]; 26.4% in assay [27]; 48.6% in [28]; 20.4% in assay [29]; 2.72% in [30]. The Activity in assay [31] is 18.7%; in assay [32], 3.74%; in [33], 74.8%; in assay [34], 42.1%; in assay [35], 6.41%; in assay [36], 5.43%. The Activity in [37] worked out at 14%; in [38] it was 5.69%; in assay [39], 53.2%; in assay [40], 32.8%; in assay [41], 3.43%. Also, the IC50 in [10] was 2.3 µM. Moreover, the result in assay [17] was Active.
